This is an account of results in ChEMBL document CHEMBL2203075, “Terpecurcumins A-I from the rhizomes of Curcuma longa: absolute configuration and cytotoxic activity” (J Nat Prod, 2012).

Common to all, as to assay type: functional, cell-based
In one experiment the test system is A549. Briefly: Cytotoxicity against human A549 cells after 72 hrs by crystal violet staining based microplate reader analysis. The settings on record: A549, 72 h. Summed up:
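At 50–60% confluence (24–48 h after plating), medium was refreshed before a 72 h treatment. Cells were fixed in 1% glutaraldehyde/PBS for 15 min and stained with 0.02% crystal violet for 30 min. After a PBS wash, dye was solubilized in 70% EtOH and read at A570 (ref 405 nm). IC50 reported; Taxol was the positive control.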

The next experiment concerns MDA-MB-231. The experiment is described as follows: Cytotoxicity against human MDA-MB-231 cells after 72 hrs by crystal violet staining based microplate reader analysis. The settings on record: MDA-MB-231, 72 h. Summed up:
(§1)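 ATCC HepG2 and MDA-MB-231 cells grown in DMEM with 10% FBS and no antibiotics. Medium was changed at 50–60% confluence (24–48 h post-plating), then cells were exposed for 72 h. Fixation used 1% glutaraldehyde in PBS for 15 min, followed by 0.02% aqueous crystal violet for 30 min. After a PBS wash and 70% EtOH solubilization, absorbance was read at 570 nm (ref 405 nm). IC50 derived; Taxol was the positive control.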

A further experiment relates to HepG2. The experiment is described as follows: Cytotoxicity against human HepG2 cells after 72 hrs by crystal violet staining based microplate reader analysis. The settings on record: HepG2, 72 h. Summed up:
as §1

As to `CC(=O)O[C@H]1C(=O)[C@@]2(C)[C@H]([C@H](OC(=O)c3ccccc3)[C@]3(O)C[C@H](OC(=O)[C@H](O)[C@@H](NC(=O)c4ccccc4)c4ccccc4)C(C)=C1C3(C)C)[C@]1(OC(C)=O)CO[C@@H]1C[C@@H]2O` [PACLITAXEL], the IC50 – broadly, the concentration needed to halve the response being measured – with A549 was 0.056 µM; with MDA-MB-231, 0.052 µM; in the experiment with HepG2, 0.054 µM.
In the same order, the values of `CC(C)=CC(=O)C[C@H](C)[C@H]1C[C@H](O)C(C)=C[C@@H]1Oc1ccc(/C=C/C(O)=C/C(=O)/C=C/c2ccc(O)cc2)cc1` [DIDEMETHOXYBISABOLOCURCUMIN ETHER] are 27.4 µM, 30.8 µM and 22.7 µM.
In the same order, the values of `COc1cc(/C=C/C(=O)/C=C(O)/C=C/c2ccc(O[C@H]3C[C@H]([C@@H](C)CCC=C(C)C)C=C[C@@]3(C)O)c(OC)c2)ccc1O` [TERPECURCUMIN C] are 35 µM, 24.6 µM and 29.5 µM.
In the same order, the values of `O=C(/C=C/c1ccc(O)cc1)CC(=O)/C=C/c1ccc(O)cc1` [BISDEMETHOXYCURCUMIN] are 38.1 µM, 38.5 µM and 62.9 µM.
As for `COc1cc(/C=C/C(=O)/C=C(O)/C=C/c2cc(OC)c(O)c([C@H]3C=C(C)CC[C@@H]3[C@@H](C)CC(=O)C=C(C)C)c2)ccc1O` [TERPECURCUMIN I], the IC50 in the experiment on A549 is 41.1 µM; in the experiment with MDA-MB-231 it was 69.5 µM; in the experiment on HepG2 it was 50.3 µM.
In the same order, the values of `COc1cc(/C=C/C(=O)CC(=O)/C=C/c2ccc(O)c(OC)c2)ccc1O` [CURCUMIN] are 49.2 µM, 37.8 µM and 31.3 µM.
Take `COc1cc(/C=C/C(=O)/C=C(O)/C=C/c2ccc(O[C@H]3C[C@H]([C@@H](C)CCC=C(C)C)[C@@H](O)C=C3C)c(OC)c2)ccc1O` [TERPECURCUMIN B]: the IC50 with A549 came to 61.9 µM; in the experiment with MDA-MB-231, 74.9 µM; in the experiment with HepG2 it was 64.1 µM.
In the same order, the values of `COc1cc(/C=C/C(=O)/C=C(O)/C=C/c2ccc(O[C@H]3C=C(C)[C@@H](O)C[C@@H]3[C@@H](C)CCC=C(C)C)c(OC)c2)ccc1O` [TERPECURCUMIN A] are 30.6 µM, 27.3 µM and 25 µM.
In the same order, the values of `COc1cc(/C=C/C(=O)/C=C(O)/C=C/c2ccc(O[C@]3(C)C=C[C@@H]([C@@H](C)CC(=O)C=C(C)C)C[C@@H]3O)cc2)ccc1O` [TERPECURCUMIN G] are 14.5 µM, 15.9 µM and 17.1 µM.
In the same order, the values of `COc1cc(/C=C/C(=O)/C=C(O)/C=C/c2ccc(O[C@H]3C[C@H]([C@@H](C)CC(=O)C=C(C)C)C=C[C@@]3(C)O)c(OC)c2)ccc1O` [TERPECURCUMIN D] are 14.3 µM, 15.9 µM and 18.3 µM.
Consider `COc1cc(/C=C/C(=O)/C=C(O)/C=C/c2ccc(O[C@H]3C=C(C)[C@@H](O)C[C@@H]3[C@@H](C)CC(=O)C=C(C)C)c(OC)c2)ccc1O` [BISABOLOCURCUMIN ETHER], for which the values for the IC50 with A549, with MDA-MB-231 and with HepG2 were 16.1 µM, 10.6 µM and 15.4 µM, respectively.
In the same order, the values of `COc1cc(/C=C/C(O)=C/C(=O)/C=C/c2ccc(O)cc2)ccc1O[C@H]1C=C(C)[C@@H](O)C[C@@H]1[C@@H](C)CC(=O)C=C(C)C` [DEMETHOXYBISABOLOCURCUMIN ETHER] are 16.6 µM, 10.3 µM and 13 µM.
In the same order, the values of `COc1cc(/C=C/C(=O)/C=C(O)/C=C/c2ccc(O[C@]3(C)C=C[C@@H]([C@@H](C)CCC=C(C)C)C[C@@H]3O)c(OC)c2)ccc1O` [TERPECURCUMIN E] are 41.4 µM, 84.1 µM and 35.9 µM.
Turning to `COc1cc(/C=C/C(O)=C/C(=O)/C=C/c2ccc(O)cc2)ccc1O` [DEMETHOXYCURCUMIN], the results for the IC50 with A549, in the experiment on MDA-MB-231 and in the experiment with HepG2 were 38.1 µM, 44.3 µM and 58.1 µM, respectively.
In the same order, the values of `COc1cc(/C=C/C(=O)/C=C(O)/C=C/c2cc(OC)c(O)c([C@H]3C=C(C)[C@@H](O)C[C@@H]3[C@@H](C)CCC=C(C)C)c2)ccc1O` [TERPECURCUMIN H] are 84.3 µM, 43.7 µM and 54.6 µM.
In the same order, the values of `COc1cc(/C=C/C(=O)/C=C(O)/C=C/c2ccc(O[C@]3(C)C=C[C@@H]([C@@H](C)CC(=O)C=C(C)C)C[C@@H]3O)c(OC)c2)ccc1O` [TERPECURCUMIN F] are 15.2 µM, 19.4 µM and 15.7 µM.
